MEKK2 mut-MEK5: MEK5 binding signal on mutant MEKK2 PB1, primary screen, biochemical, multiplex bead flow cytometry, Alexa488-MEK5; Alexa488-MEK5 binding to MEKK2 mutant; percent response, % at 10 µM; 290,000 tested, 0.35% active; in the data active = percent response above about 24%, passing the limit was not always enough
MEKK3 PB1 HTS: modulators of MEKK3-MEK5 PB1 binding, primary screen, biochemical, wildtype MEKK3, multiplex bead flow cytometry, Alexa488-MEK5. AID 1529, 2009. binding response (% of control), % at 10 µM. 290,000 tested, 1.4% active. bead-based flow cytometry, Alexa488-MEK5 binding to MEKK3; actives lie on both sides; 0 = blocked by unlabeled MEK5, 100 = vehicle;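 active = binding response more than 3 SD above or below the average of its plate-row segment, actives on both sides; inconclusive = wells at one plate position flagged as instrument error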;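 note: Alexa488 bead fluorescence after subtracting the streptavidin-only scavenger bead signal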
Target sequence (Q99759 whole entry, looked up): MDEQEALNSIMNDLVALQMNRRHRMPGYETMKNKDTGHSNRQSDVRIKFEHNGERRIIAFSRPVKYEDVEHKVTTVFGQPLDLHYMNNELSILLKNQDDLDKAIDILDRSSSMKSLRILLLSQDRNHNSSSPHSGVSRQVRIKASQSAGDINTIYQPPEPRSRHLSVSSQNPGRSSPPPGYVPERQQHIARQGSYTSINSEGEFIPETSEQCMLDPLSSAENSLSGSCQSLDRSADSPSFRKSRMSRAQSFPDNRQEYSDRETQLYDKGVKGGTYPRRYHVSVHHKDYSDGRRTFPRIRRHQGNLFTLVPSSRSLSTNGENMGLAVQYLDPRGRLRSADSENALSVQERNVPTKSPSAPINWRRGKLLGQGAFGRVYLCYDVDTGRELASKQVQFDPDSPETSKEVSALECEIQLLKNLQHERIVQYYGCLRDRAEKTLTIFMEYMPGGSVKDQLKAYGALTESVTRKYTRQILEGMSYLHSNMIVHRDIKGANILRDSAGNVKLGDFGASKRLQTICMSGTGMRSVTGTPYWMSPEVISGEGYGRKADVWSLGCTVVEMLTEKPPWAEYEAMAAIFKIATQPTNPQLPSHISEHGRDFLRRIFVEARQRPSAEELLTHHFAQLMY
Lipid droplet: inhibitors of hepatocyte lipid droplet formation, primary screen, imaging, high-throughput imaging, BODIPY stain; AID 1656, 2009; AML12 mouse hepatocytes, oleate lipid droplets; inhibition, % at 6.5 µM; 240,000 tested, 0.4% active;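 active = lipid droplet intensity inhibited by at least 50%, with more than 500 cells counted; inconclusive = wells with under 300 cells, treated as cytotoxic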
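Material – AML12 mouse liver cells · Also added – oleate loading, 100 µM · Compound dosing – 6.5 µM single-point dosing · Times – overnight treatment with compound plus oleate · Measured by – fluorescence imaging, 20x objective, two fields per well · Read-out – percent inhibition of filter-corrected integrated lipid droplet intensity per well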
MEKK2wt PB1 HTS: modulators of MEK5 binding to wildtype MEKK2, primary screen, biochemical, multiplex bead flow cytometry, Alexa488-MEK5 | AID 1531, 2009 | Alexa488-MEK5 binding to MEKK2 WT; actives lie on both sides | Mitogen-activated protein kinase kinase kinase 2 (Homo sapiens), Q9Y2U5 | binding response (% of control), % at 10 µM | 290,000 tested, 1.1% active; in the data active = binding response below about 67% or above about 130%; inconclusive = no clear call, values can overlap the other calls; inactive = in between
MEKK2wt confirm: modulators of MEK5 binding to wildtype MEKK2, confirmation, biochemical, single concentration, multiplex bead flow cytometry; binding response (% of control), % at 10 µM; AID 1892, 2009; 5,900 tested, 2.4% active; shares compounds with MEKK3 PB1 HTS; Alexa488-MEK5 binding to MEKK2 WT; actives lie on both sides; in the data active = binding response below about 16% or above about 210%; inactive = in between
MEKK2mut-MEK5: mutant MEKK2 PB1-MEK5 binding signal retest – biochemical, single concentration, multiplex bead flow cytometry, confirmation; 5,900 tested, 2% active; percent response, % at 10 µM; Alexa488-MEK5 binding to MEKK2 mutant; shares compounds with MEKK3 PB1 HTS; in the data active = percent response mostly above about 71%, no sharp cut-off; inactive = mostly below about 38%;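 note: higher means compound restores mutant binding toward wildtype level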
MEKK3 confirm: MEKK3 wild-type PB1 binding to MEK5, inhibitors, confirmation, biochemical, bead multiplex flow cytometry, single concentration, wildtype | shares compounds with MEKK3 PB1 HTS | Alexa488-MEK5 binding to MEKK3; hits give low values | binding response (% of control), % at 10 µM | 5,900 tested, 1.8% active;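 active = binding response below 72% of control, or above a set upper limit, though filed actives all read lower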;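 note: lower values mean stronger disruption of MEK5 binding to MEKK3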
Each line names hits and unclear results; the compound was inactive in the other large screens (follow-up assays come after a bar, where shown); ! = a repeat was not active; [ ] = remark or other dose. The list is not random: actives were taken first. Their share in the collection is about 2.6%.

Cc1cc(C)nc(-n2nc(C)cc2NC(=O)c2cccc(S(=O)(=O)N3CCCCC3)c2)n1	none (no result: Lipid droplet)
CS(=O)(=O)N(CC(=O)Nc1ccc2c(c1)OCCO2)Cc1ccc(Cl)cc1	none
Cc1c(Cl)ccc2c(C(=O)Nc3cc(C(C)(C)C)on3)cc(-c3ccccn3)nc12	none
Cc1cccc(NC(=S)NNC(=O)c2ccc3c(c2)OCO3)c1	none
O=C(NCc1ccc(N2CCCC2=O)cc1)Nc1cccc2ccccc12	MEKK3 PB1 HTS 1.0[inhibitor], MEKK2wt PB1 HTS -1.0[inhibitor] (no result: Lipid droplet) | MEKK2wt confirm inactive | MEKK2mut-MEK5 inactive | MEKK3 confirm inactive
CCCOc1ccc(C(=O)Nc2c[nH]c(=O)[nH]c2=O)cc1	none
C=CCc1ccc(OCCCOc2ccc(C)c(C)c2)c(OC)c1	MEKK3 PB1 HTS 80[inhibitor] | MEKK2wt confirm inactive | MEKK2mut-MEK5 inactive | MEKK3 confirm inactive
COC(=O)c1c(C)oc(C)c1S(=O)(=O)N1CCCCC1	none
CCCCOc1ccc(Br)cc1/C(C)=N/NC1=NCCN1	MEKK2 mut-MEK5 35.0, Lipid droplet inconclusive, MEKK2wt PB1 HTS 162.0 | MEKK2wt confirm inactive | MEKK2mut-MEK5 inactive | MEKK3 confirm inactive
CCN(CC)c1ccc(C=Nc2ccc(N(C)C)cc2)c(O)c1	MEKK2 mut-MEK5 79, MEKK2wt PB1 HTS -21 | MEKK2wt confirm inactive | MEKK2mut-MEK5 inactive | MEKK3 confirm inactive
Cc1cc(N)ccc1N1CCCC1	MEKK3 PB1 HTS 71[inhibitor] (no result: Lipid droplet) | MEKK2wt confirm inactive | MEKK2mut-MEK5 inactive | MEKK3 confirm inactive
COc1ccc(C(=O)Nc2ccc(C)cc2C(=O)c2ccccc2)cc1	none
Oc1c(C=C2N=c3ccccc3=N2)sc(=S)n1C1CCCCC1	MEKK2wt PB1 HTS 53.0![inhibitor] | MEKK2wt confirm inactive | MEKK2mut-MEK5 inactive | MEKK3 confirm inactive
NC(=O)CC(NC(=O)c1ccccc1)c1ccc(N2CCC(Br)CC2)c([N+](=O)[O-])c1 (configuration not stated)	MEKK3 PB1 HTS 77[inhibitor] | MEKK2wt confirm inactive | MEKK2mut-MEK5 inactive | MEKK3 confirm inactive
COc1ccc(-c2nc(CS(=O)CC(=O)NCCc3ccc(OC)c(OC)c3)c(C)o2)cc1 (configuration not stated)	none
CC(C)NC(=O)C(OC(=O)c1ccccc1)C(OC(=O)c1ccccc1)C(=O)O (configuration not stated)	MEKK3 PB1 HTS 123.0 (no result: Lipid droplet) | MEKK2wt confirm inactive | MEKK2mut-MEK5 inactive | MEKK3 confirm inactive
Cc1nn(CCCC(=O)Nc2nccs2)c(C)c1[N+](=O)[O-]	none
CCN(CC)S(=O)(=O)c1ccc(OC)c(NC(=O)c2cc3c(=O)n4ccccc4nc3s2)c1	MEKK3 PB1 HTS 130 | MEKK2wt confirm inactive | MEKK2mut-MEK5 inactive | MEKK3 confirm inactive
O=C(CCC1CCCCC1)NCCN1C2=NC[C@H](Cc3ccccc3)N2C[C@H]1Cc1ccc(O)cc1	MEKK2wt PB1 HTS 163 | MEKK2wt confirm inactive | MEKK2mut-MEK5 89 | MEKK3 confirm inactive
CC(C)N1CCC2(CC1)N=C(c1ccc3c(c1)OCO3)CC(c1cc(Cl)ccc1O)N2 (configuration not stated)	MEKK2 mut-MEK5 26, MEKK2wt PB1 HTS 138 | MEKK2wt confirm inactive | MEKK2mut-MEK5 inactive | MEKK3 confirm inactive
Cc1cccc(CN2CCN(C(c3ccccc3)c3ccc(Cl)cc3)CC2)c1 (configuration not stated)	MEKK2wt PB1 HTS 155 | MEKK2wt confirm inactive | MEKK2mut-MEK5 inactive | MEKK3 confirm inactive
C[C@H](NC(=O)[C@@H]1Cc2ccccc2CN1)C(=O)NCC1CCCO1 (some centres not stated)	none
O=C1OC(c2cccs2)=N/C1=C/c1ccc(-c2cccc(C(=O)O)c2)o1	none
CCOc1ccc(CC(=NCCc2ccccc2)C2=C(O)CC(C)(C)CC2=O)cc1OCC	MEKK3 PB1 HTS 146.0 | MEKK2wt confirm inactive | MEKK2mut-MEK5 inactive | MEKK3 confirm inactive
CCn1c2ccccc2c2cc(CNCc3ccc(OC)cc3OC)ccc21	MEKK2wt PB1 HTS 170 | MEKK2wt confirm inactive | MEKK2mut-MEK5 inactive | MEKK3 confirm inactive
Cc1ccc(C(=O)O[C@H](C(=O)O)[C@H](OC(=O)c2ccc(C)cc2)C(=O)O)cc1	none (no result: Lipid droplet)
Cc1cccc(/C=N/c2sc3c(c2C(=O)OC(C)(C)C)CCN(C)C3)c1O	MEKK2wt PB1 HTS 141 | MEKK2wt confirm inactive | MEKK2mut-MEK5 inactive | MEKK3 confirm inactive
COc1ccc(C(CNC(=O)Cc2ccccc2F)N2CCCCC2)cc1 (configuration not stated)	MEKK3 PB1 HTS 131.0 | MEKK2wt confirm inactive | MEKK2mut-MEK5 inactive | MEKK3 confirm inactive
COC(=O)c1cccc(N(C(=O)c2cnccn2)C(C(=O)NC2CCCCC2)c2cn(C)nc2C)c1 (configuration not stated)	MEKK3 PB1 HTS 46.0[inhibitor] | MEKK2wt confirm inactive | MEKK2mut-MEK5 inactive | MEKK3 confirm inactive
COc1cc(NC(=O)c2ccccc2Cl)c2ncccc2c1	MEKK2 mut-MEK5 26 | MEKK2wt confirm inactive | MEKK2mut-MEK5 inactive | MEKK3 confirm inactive
Cc1c(C(c2ccc(C(=O)O)cc2)c2c(C)n(C)n(-c3ccccc3)c2=O)c(=O)n(-c2ccccc2)n1C	none (no result: Lipid droplet)
CCn1cc(C(=O)Nc2sc(C)c(C)c2C(=O)OC)cn1	none
COc1ccc(C(=O)N2CCc3ccccc32)cc1	MEKK3 PB1 HTS 122 | MEKK2wt confirm inactive | MEKK2mut-MEK5 inactive | MEKK3 confirm inactive
C[C@H]1CN=C2N(CCNC(=O)CCC3CCCCC3)[C@H](Cc3ccc(O)cc3)CN21	none
Cc1cc(Nc2cccc(F)c2)nc(NCc2ccccc2)n1	MEKK2wt PB1 HTS 142 | MEKK2wt confirm inactive | MEKK2mut-MEK5 inactive | MEKK3 confirm inactive
CCCOc1ccc(-c2nnn(CC(=O)c3ccc4c(c3)OCCO4)n2)cc1	none (no result: Lipid droplet)
CC(NC(=O)c1cnccn1)c1ccc(S(N)(=O)=O)cc1 (configuration not stated)	none
COc1ccc(/C=C/C(=O)OC(C)CN2CCCCC2)cc1 (configuration not stated)	none (no result: Lipid droplet)
O=C(NC1CCCC1)c1ccc(S(=O)(=O)N2CCOCC2)cc1	MEKK3 PB1 HTS 131 | MEKK2wt confirm inactive | MEKK2mut-MEK5 inactive | MEKK3 confirm inactive
COc1ccc(C[C@H]2CN3C(=NC[C@@H]3C(C)C)N2CCNC(=O)c2ccc(C)c(Br)c2)cc1	MEKK2wt PB1 HTS 154.0 | MEKK2wt confirm inactive | MEKK2mut-MEK5 inactive | MEKK3 confirm inactive

Screening results from PubChem BioAssay.
